In ChEMBL document CHEMBL1142459, “Design and synthesis of a novel series of pyranonaphthoquinones as topoisomerase II catalytic inhibitors” (J Med Chem, 2008):
Active and inactive are the calls of the source. The calls are words filed in the database; no cut-off is given here.

Tests used:
[1] = target: DNA topoisomerase 2-alpha (Homo sapiens) (UniProt P11388); experiment: Inhibition of human topoisomerase 2 alpha-mediated Crithidia fasciculate kDNA decatenation at 100 uM
[2] = target: DNA topoisomerase 2-alpha (Homo sapiens) (UniProt P11388); experiment: Inhibition of human topoisomerase 2 alpha-mediated bacterial plasmid DNA relaxation assessed as pRYG negative supercoiled form at 100 uM
[3] = target: DNA topoisomerase 2-alpha (Homo sapiens) (UniProt P11388); experiment: Inhibition of human topoisomerase 2 alpha-mediated bacterial plasmid DNA relaxation assessed as pRYG negative supercoiled form added 100 uM after relaxation
Nucleic Acid = experiment: DNA intercalative activity assessed retardation in migration of negatively supercoiled small circular Escherichia coli pBSKS in agarose gel electrophoresis at 100 uM; assay type: nucleic-acid assay
How it was run: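 250 ng negatively supercoiled pBSKS incubated 10 min at 37 °C with compound at 100 µM in 1% (v/v) DMSO; ethidium bromide 1 µg/mL as intercalator control. Run on 1% agarose in 1× TBE without ethidium bromide at 0.5 V/cm (low field); retardation of migration scored.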

DNA topoisomerase 2-alpha (Homo sapiens), sequence (P11388 whole entry): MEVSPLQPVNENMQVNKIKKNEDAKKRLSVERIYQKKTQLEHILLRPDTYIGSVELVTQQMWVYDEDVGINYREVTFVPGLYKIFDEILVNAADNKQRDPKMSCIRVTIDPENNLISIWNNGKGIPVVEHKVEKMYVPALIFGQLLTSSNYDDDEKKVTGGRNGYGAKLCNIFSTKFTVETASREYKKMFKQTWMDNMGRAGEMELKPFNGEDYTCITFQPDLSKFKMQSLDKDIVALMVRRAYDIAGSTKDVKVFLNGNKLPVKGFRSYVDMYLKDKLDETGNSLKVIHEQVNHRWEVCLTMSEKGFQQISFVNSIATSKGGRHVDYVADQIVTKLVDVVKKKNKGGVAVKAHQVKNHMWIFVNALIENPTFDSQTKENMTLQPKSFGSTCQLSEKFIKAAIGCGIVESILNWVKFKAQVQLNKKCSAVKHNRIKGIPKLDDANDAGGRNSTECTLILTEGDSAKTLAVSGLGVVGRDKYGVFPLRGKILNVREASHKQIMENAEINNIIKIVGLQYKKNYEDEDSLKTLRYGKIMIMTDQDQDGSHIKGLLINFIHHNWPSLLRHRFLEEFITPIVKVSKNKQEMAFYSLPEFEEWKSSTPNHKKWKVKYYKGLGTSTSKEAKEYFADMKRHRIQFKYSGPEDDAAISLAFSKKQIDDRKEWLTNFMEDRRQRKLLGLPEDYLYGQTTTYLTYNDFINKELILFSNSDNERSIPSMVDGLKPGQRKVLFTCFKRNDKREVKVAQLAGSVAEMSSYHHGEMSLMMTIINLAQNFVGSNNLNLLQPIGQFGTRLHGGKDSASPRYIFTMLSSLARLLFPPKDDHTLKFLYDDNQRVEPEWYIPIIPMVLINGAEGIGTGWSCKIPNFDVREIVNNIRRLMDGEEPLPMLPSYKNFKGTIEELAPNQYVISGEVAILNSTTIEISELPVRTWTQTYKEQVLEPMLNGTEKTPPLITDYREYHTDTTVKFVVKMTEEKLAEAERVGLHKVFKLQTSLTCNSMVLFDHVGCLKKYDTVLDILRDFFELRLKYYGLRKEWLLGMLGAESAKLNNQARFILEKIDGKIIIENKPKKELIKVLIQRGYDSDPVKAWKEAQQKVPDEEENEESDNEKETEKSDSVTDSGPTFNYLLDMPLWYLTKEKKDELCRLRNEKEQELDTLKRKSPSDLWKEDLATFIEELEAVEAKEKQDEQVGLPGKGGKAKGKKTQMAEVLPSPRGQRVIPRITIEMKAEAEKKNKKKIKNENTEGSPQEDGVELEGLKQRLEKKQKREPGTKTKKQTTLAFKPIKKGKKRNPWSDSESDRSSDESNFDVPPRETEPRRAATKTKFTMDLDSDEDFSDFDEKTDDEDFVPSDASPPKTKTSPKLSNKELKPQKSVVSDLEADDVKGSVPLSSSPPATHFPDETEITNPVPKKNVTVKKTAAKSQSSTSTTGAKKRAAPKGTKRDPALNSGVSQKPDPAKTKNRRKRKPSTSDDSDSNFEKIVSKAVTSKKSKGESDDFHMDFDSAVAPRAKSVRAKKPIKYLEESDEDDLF

CC1(C)OC2=C(C(=O)C(=O)c3ccccc32)[C@@H]2c3c(ccc4ccccc34)OC[C@@H]21
Activity [1]: Active
Activity [2]: Active
Activity [3]: inactive
Activity (Nucleic Acid): inactive

C[C@H]1CC[C@@H]2[C@@H]1C1=C(OC2(C)C)c2ccccc2C(=O)C1=O
Activity [1]: inactive
Activity [2]: inactive
Activity [3]: inactive
Activity (Nucleic Acid): inactive

COc1cc([C@@H]2c3cc4c(cc3[C@@H](O[C@@H]3O[C@@H]5CO[C@@H](C)O[C@H]5[C@H](O)[C@H]3O)[C@H]3COC(=O)[C@H]23)OCO4)cc(OC)c1O
Activity [2]: inactive
Activity [3]: Active
Activity (Nucleic Acid): inactive

C[C@H]1CC[C@H]2[C@H](C1)C1=C(OC2(C)C)c2ccccc2C(=O)C1=O
Activity [1]: inactive
Activity [2]: inactive
Activity [3]: inactive
Activity (Nucleic Acid): inactive

CC1(C)OC2=C(C(=O)C(=O)c3ccccc32)[C@@H]2c3cc(Br)ccc3OC[C@@H]21
Activity [1]: Active
Activity [2]: Active
Activity [3]: inactive
Activity (Nucleic Acid): inactive

CC1(C)OC2=C(C(=O)c3ccccc3C2=O)[C@H]2c3cc(Br)ccc3OC[C@H]21
Activity [1]: Active
Activity [2]: Active
Activity [3]: inactive
Activity (Nucleic Acid): inactive

CC[n+]1c(-c2ccccc2)c2cc(N)ccc2c2ccc(N)cc21
Activity (Nucleic Acid): Active

CC1(C)OC2=C(C(=O)c3ccccc3C2=O)[C@H]2c3cc(Br)cc(Br)c3OC[C@H]21
Activity [1]: Active
Activity [2]: Active
Activity [3]: inactive
Activity (Nucleic Acid): inactive

CC1(C)OC2=C(C(=O)c3ccccc3C2=O)[C@H]2c3c(ccc4ccccc34)OC[C@H]21
Activity [1]: inactive
Activity [2]: inactive
Activity [3]: inactive
Activity (Nucleic Acid): inactive

C[C@@H]1CC[C@H]2[C@H]1C1=C(OC2(C)C)C(=O)c2ccccc2C1=O
Activity [1]: inactive
Activity [2]: inactive
Activity [3]: inactive
Activity (Nucleic Acid): inactive

C[C@@H]1CC[C@@H]2[C@@H](C1)C1=C(OC2(C)C)C(=O)c2ccccc2C1=O
Activity [1]: inactive
Activity [2]: inactive
Activity [3]: inactive
Activity (Nucleic Acid): inactive

COc1ccc2c(c1)OC[C@H]1[C@@H]2C2=C(OC1(C)C)c1ccccc1C(=O)C2=O
Activity [1]: Active
Activity [2]: Active
Activity [3]: inactive
Activity (Nucleic Acid): inactive

COc1ccc2c(c1)OC[C@@H]1[C@H]2C2=C(OC1(C)C)C(=O)c1ccccc1C2=O
Activity [1]: Active
Activity [2]: Active
Activity [3]: inactive
Activity (Nucleic Acid): inactive

Cc1c2ccncc2c(C)c2c1[nH]c1ccccc12
Activity [2]: Active
Activity [3]: inactive
Activity (Nucleic Acid): Active
